Assay results published in ChEMBL document CHEMBL4765445, “Structure-activity relationship study of novel quinazoline-based 1,6-naphthyridinones as MET inhibitors with potent antitumor efficacy” (Eur J Med Chem, 2020).

Columns and labels:
[1] = Cmax in rat at 5 mg/kg, iv; type: ADME, organism-based; design: route intravenous, dose 5 mg/kg; conditions: in vivo
In short: (§1)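 Rat pharmacokinetics used 10 mg/kg p.o. and 5 mg/kg i.v. with vehicle 70% PEG400-30% water. Plasma concentration–time curves gave Cmax, Tmax, T1/2, AUC0-∞, CL, Vz and oral bioavailability F. Values are the average of three animals.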

[2] = molecular target: T1, Receptor-type tyrosine-protein kinase FLT3 (Homo sapiens, UniProt P36888); test: Inhibition of FLT3 (unknown origin)
T1 sequence (P36888 whole entry): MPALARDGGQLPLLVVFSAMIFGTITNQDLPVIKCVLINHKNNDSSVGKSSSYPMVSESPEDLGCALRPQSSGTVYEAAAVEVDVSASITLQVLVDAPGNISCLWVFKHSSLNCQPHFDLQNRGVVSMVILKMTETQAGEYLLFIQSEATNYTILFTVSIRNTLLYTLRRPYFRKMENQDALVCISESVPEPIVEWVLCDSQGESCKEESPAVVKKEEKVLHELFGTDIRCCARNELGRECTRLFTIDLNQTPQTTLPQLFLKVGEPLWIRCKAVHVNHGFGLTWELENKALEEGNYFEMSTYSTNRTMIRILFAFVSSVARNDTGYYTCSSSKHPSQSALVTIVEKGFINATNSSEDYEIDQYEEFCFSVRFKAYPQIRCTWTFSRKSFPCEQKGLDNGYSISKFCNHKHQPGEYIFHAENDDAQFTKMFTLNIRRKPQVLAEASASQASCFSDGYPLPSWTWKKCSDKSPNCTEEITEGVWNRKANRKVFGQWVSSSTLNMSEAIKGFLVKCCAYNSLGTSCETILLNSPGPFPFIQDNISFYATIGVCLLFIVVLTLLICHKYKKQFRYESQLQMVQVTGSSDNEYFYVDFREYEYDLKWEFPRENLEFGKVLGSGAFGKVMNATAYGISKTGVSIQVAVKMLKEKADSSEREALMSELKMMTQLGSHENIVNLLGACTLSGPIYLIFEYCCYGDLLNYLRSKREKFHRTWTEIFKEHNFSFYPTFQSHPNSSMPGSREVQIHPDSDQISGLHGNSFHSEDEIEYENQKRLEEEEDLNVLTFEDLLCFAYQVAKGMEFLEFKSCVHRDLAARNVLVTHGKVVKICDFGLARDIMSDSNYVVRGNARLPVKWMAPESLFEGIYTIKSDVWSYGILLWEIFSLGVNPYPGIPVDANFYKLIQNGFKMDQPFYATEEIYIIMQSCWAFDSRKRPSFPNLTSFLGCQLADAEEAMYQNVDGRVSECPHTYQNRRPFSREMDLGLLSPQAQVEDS

[3] = Oral bioavailability in rat at 10 mg/kg; type: ADME, organism-based; conditions: in vivo; in short: as §1
[4] = Half life in rat at 5 mg/kg, iv; type: ADME, organism-based; conditions: in vivo; in short: as §1
[5] = Cmax in nude mouse xenografted with human U-87 MG cells at 75 mg/kg, po administered once daily for 3 weeks; type: ADME, organism-based; design: route oral, time 3 weeks, dose 75 mg/kg; conditions: in vivo
In short: (§2)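 PK/PD sampling was done within the U-87 MG nude-mouse xenograft study. Compound was given p.o. once daily for 21 days in 70% PEG-400/H₂O. Cmax and AUC0-t were measured in plasma.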

[6] = Tmax in rat at 5 mg/kg, iv; type: ADME, organism-based; conditions: in vivo; in short: as §1
[7] = AUC (0 to t) in nude mouse xenografted with human U-87 MG cells at 75 mg/kg, po administered once daily for 3 weeks; type: ADME, organism-based; design: time 3 weeks, dose 75 mg/kg; conditions: in vivo
[8] = Tmax in rat at 10 mg/kg, po; type: ADME, organism-based; conditions: in vivo; in short: as §1
[9] = AUC (0 to infinity) in rat at 5 mg/kg, iv; type: ADME, organism-based; design: time infinity, route intravenous, dose 5 mg/kg; conditions: in vivo
[10] = molecular target: T2, Hepatocyte growth factor receptor (Homo sapiens, UniProt P08581); test: Inhibition of recombinant MET kinase domain (unknown origin)
[11] = Half life in human liver microsomes; type: ADME, Microsome
[12] = molecular target: Vascular endothelial growth factor receptor 2 (Homo sapiens, UniProt P35968); test: Inhibition of recombinant VEGFR2 kinase domain (unknown origin)
In short: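 In vitro kinase assay using purified recombinant VEGFR-2 kinase domain; IC50 determined.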

U-87 MG [13] = test: Antitumor activity against human U-87 MG cells xenografted in po dosed nude mouse assessed as tumor growth inhibition administered once daily for 3 weeks; type: functional, U-87MG ATCC
[14] = AUC (0 to t) in nude mouse xenografted with human U-87 MG cells at 25 mg/kg, po administered once daily for 3 weeks; type: ADME, organism-based; design: time 3 weeks, dose 25 mg/kg; conditions: in vivo
[15] = molecular target: Mast/stem cell growth factor receptor Kit (Homo sapiens, UniProt P10721); test: Inhibition of c-KIT (unknown origin)
[16] = Cmax in nude mouse xenografted with human U-87 MG cells at 25 mg/kg, po administered once daily for 3 weeks; type: ADME, organism-based; design: route oral, dose 25 mg/kg, time 3 weeks; conditions: in vivo; in short: as §2
[17] = molecular target: T2, Hepatocyte growth factor receptor; test: Inhibition of MET in human MKN-45 cells assessed as reduction in HGF-mediated autophosphorylation; type: cell-based
[18] = Half life in rat at 10 mg/kg, po; type: ADME, organism-based; conditions: in vivo; in short: as §1
U-87 MG [19] = test: Antitumor activity against human U-87 MG cells xenografted in nude mouse assessed as tumor growth inhibition at 25 mg/kg, po administered once daily for 3 weeks; type: functional, U-87MG ATCC; conditions: 504 h, read-out: TGI
[20] = Apparent volume of distribution in rat at 10 mg/kg, po; type: ADME, organism-based; conditions: in vivo; in short: as §1
[21] = Clearance in rat at 10 mg/kg, po; type: ADME, organism-based; conditions: in vivo; in short: as §1
[22] = Clearance in rat at 5 mg/kg, iv; type: ADME, organism-based; conditions: in vivo; in short: as §1
[23] = Cmax in rat at 10 mg/kg, po; type: ADME, organism-based; design: route oral, dose 10 mg/kg; conditions: in vivo; in short: as §1
U-87 MG [24] = test: Antitumor activity against human U-87 MG cells xenografted in nude mouse assessed as tumor growth inhibition at 75 mg/kg, po administered once daily for 3 weeks relative to control; type: functional, U-87MG ATCC; conditions: 504 h, read-out: TGI
[25] = Apparent volume of distribution in rat at 5 mg/kg, iv; type: ADME, organism-based; conditions: in vivo, read-out: Vz; in short: as §1
[26] = molecular target: Platelet-derived growth factor receptor beta (Homo sapiens, UniProt P09619); test: Inhibition of PDGFRbeta (unknown origin)
[27] = AUC (0 to infinity) in rat at 10 mg/kg, po; type: ADME, organism-based; design: time infinity, route oral, dose 10 mg/kg; conditions: in vivo

T2 sequence (P08581 whole entry, the tested form may be a part): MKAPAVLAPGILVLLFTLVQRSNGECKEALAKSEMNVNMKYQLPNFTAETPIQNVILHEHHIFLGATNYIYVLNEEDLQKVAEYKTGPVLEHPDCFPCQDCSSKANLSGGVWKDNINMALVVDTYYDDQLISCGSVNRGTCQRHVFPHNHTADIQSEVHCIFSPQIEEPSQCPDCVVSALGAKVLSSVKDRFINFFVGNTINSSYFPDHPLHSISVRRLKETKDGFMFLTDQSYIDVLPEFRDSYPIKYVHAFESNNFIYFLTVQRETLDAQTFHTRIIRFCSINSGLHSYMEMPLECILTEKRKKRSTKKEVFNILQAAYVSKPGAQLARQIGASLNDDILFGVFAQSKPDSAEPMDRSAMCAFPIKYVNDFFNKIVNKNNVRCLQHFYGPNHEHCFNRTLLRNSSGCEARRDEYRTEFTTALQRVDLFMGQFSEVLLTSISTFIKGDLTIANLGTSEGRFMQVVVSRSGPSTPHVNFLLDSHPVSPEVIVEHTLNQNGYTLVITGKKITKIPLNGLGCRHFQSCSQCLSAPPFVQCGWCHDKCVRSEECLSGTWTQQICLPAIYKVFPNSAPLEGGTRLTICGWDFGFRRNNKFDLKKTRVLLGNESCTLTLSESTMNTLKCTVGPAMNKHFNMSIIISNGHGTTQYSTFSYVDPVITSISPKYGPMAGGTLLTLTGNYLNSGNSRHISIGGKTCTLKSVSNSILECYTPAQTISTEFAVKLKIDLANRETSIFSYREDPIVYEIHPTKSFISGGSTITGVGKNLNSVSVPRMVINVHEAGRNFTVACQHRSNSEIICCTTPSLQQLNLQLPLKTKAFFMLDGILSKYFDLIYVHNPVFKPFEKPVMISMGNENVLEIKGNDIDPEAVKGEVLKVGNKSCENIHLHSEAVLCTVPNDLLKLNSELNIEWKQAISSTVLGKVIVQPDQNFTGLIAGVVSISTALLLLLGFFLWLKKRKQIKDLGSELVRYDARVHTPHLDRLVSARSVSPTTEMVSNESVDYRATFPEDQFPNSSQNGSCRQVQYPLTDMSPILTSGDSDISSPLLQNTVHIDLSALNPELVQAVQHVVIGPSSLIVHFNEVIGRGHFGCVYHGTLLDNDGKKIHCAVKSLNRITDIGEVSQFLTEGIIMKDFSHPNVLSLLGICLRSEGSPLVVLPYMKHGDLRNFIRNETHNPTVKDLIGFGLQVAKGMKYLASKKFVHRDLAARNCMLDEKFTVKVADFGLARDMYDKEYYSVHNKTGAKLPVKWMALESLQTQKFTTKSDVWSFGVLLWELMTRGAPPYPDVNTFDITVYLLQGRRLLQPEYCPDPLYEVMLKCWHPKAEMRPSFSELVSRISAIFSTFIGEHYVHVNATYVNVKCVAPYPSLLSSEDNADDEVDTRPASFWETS
Sequence of Platelet-derived growth factor receptor beta (P09619 whole entry): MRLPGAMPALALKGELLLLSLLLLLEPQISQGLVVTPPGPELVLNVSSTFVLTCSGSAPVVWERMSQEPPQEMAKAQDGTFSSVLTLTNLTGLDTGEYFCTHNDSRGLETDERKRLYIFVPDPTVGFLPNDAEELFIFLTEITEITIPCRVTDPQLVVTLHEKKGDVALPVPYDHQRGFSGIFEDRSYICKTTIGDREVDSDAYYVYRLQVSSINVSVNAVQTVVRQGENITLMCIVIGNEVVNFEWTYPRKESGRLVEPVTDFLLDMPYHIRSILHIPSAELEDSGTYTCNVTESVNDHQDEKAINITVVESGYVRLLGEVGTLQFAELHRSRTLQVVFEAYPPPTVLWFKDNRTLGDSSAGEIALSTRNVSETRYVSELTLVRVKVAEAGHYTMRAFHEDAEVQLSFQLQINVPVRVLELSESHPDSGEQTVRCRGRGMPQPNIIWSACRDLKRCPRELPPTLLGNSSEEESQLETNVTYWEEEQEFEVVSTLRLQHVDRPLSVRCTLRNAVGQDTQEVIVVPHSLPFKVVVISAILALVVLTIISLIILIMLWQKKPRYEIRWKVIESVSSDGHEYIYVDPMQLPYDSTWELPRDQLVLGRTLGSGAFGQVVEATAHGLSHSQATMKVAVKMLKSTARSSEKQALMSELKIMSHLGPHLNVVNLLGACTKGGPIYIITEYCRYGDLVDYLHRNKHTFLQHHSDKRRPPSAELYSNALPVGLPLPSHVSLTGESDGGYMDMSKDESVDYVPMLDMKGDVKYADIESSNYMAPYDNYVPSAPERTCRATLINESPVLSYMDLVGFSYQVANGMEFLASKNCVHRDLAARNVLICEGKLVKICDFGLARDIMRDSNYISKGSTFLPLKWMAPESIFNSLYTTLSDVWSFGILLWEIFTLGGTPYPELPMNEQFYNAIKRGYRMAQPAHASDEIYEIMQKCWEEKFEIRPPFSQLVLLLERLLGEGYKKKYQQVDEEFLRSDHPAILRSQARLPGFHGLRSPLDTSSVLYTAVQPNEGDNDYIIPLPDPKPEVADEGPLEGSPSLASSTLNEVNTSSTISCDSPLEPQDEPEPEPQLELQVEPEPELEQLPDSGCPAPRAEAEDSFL
Sequence of Mast/stem cell growth factor receptor Kit (P10721 whole entry): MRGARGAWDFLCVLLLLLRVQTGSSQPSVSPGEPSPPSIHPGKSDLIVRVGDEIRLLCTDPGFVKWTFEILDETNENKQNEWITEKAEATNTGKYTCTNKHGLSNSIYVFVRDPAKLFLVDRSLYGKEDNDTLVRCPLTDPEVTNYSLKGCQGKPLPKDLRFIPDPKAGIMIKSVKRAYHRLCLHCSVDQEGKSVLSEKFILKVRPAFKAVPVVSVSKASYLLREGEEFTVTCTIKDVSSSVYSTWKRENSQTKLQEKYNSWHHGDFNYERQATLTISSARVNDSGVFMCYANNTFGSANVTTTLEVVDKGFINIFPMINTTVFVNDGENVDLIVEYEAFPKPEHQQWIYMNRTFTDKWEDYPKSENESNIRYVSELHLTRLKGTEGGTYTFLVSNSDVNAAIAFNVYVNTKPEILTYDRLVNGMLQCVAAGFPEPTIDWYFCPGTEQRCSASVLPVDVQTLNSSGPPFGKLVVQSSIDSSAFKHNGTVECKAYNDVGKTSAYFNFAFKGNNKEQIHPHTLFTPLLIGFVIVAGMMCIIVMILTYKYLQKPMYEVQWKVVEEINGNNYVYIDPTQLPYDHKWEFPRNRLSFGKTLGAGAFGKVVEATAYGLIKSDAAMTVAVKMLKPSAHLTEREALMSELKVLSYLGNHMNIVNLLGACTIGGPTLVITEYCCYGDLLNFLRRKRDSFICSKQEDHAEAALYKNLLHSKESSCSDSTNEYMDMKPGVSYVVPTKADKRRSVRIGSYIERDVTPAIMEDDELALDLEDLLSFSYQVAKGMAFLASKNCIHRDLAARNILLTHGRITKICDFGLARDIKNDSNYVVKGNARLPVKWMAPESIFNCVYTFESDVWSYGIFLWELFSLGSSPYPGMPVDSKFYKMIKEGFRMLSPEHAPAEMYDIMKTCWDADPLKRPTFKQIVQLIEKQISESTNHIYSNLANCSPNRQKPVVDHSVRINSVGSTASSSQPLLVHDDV
Sequence of Vascular endothelial growth factor receptor 2 (P35968 whole entry, the tested form may be a part): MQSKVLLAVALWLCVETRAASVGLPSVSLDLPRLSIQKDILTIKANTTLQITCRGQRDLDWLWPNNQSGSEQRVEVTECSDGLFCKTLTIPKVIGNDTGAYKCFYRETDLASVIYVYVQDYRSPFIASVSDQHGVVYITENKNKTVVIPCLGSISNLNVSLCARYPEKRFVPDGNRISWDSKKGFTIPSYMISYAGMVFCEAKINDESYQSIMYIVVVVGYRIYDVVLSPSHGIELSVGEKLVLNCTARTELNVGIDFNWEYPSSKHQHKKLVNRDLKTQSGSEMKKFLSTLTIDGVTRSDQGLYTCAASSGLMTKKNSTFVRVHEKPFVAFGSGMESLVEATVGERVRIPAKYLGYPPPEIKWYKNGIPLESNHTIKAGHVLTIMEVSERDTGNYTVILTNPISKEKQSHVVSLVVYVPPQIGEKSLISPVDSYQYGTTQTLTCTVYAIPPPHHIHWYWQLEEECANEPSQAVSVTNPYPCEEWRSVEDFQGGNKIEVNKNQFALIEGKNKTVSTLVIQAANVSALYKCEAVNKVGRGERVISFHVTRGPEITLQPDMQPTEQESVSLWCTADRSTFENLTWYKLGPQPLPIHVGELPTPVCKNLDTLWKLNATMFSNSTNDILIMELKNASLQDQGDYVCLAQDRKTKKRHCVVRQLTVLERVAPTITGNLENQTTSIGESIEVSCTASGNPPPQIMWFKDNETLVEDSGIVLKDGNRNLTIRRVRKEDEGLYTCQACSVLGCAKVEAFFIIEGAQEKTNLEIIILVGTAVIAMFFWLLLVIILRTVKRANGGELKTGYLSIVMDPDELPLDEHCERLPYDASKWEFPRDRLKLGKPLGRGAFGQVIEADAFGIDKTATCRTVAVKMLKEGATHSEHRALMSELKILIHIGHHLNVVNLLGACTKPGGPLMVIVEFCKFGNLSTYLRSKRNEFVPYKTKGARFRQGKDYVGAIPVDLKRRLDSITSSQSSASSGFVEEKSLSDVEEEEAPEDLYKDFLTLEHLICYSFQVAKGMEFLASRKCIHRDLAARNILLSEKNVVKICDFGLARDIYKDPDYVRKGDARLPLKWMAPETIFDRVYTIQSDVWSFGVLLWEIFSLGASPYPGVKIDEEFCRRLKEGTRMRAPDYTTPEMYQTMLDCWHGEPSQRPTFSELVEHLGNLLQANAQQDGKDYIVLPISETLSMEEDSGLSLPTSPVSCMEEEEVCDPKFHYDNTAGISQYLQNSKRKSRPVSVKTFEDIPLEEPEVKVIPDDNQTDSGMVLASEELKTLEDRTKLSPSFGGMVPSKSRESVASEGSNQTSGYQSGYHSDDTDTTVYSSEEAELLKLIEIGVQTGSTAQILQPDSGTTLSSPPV

COc1cc2ncnc(Oc3ccc(Nc4nccc5[nH]cc(-c6ccc(F)cc6)c(=O)c45)cc3)c2cc1OC showed a Cmax [1] of 44000 ng/mL, an IC50 [2] of 16.9 nM and a bioavailability [3] of 42%. For the same compound, the half-life [4] was 14 h, the Cmax [5] was 16000 ng/mL and the Tmax [6] was 1.8 min. The AUC(0-t) at 504 h [7] was 279 µg·h/mL, the Tmax [8] was 3.5 h and the AUC(0-inf) [9] was 510 µg·h/mL. It also gave an IC50 [10] of 9 nM, a half-life [11] of 10.4 h and an IC50 [12] of 111 nM. The ED50 (U-87 MG [13]; 504 h) was 25 mg/kg, the TGI (U-87 MG [13]; U-87MG ATCC) was “Dose-dependent effect” and the AUC(0-t) at 504 h [14] was 156 µg·h/mL. The IC50 [15] was 28.3 nM, the Cmax [16] was 12100 ng/mL and the IC50 [17] was 86.5 nM. It also gave a half-life [18] of 12.5 h, an inhibition in vivo at 25 mg/kg (U-87 MG [19]) of 51% and a Vz [20] of 0.4 L/kg. For the same compound, the CL/F [21] was 0.333 mL/min/kg, the clearance [22] was 0.167 mL/min/kg and the Cmax [23] was 25100 ng/mL. It also gave an inhibition in vivo at 75 mg/kg (U-87 MG [24]) of 81%, a Vd [25] of 0.2 L/kg and an IC50 [26] of over 2000 nM. The AUC(0-inf) [27] was 427 µg·h/mL.
